Active and inactive are the calls of the source. The calls are words filed in the database; no cut-off is given here.
Tests used:
[1] = tested on: Candida parapsilosis; experiment: Antifungal activity against Candida parapsilosis CLIB214 assessed as growth inhibition at 50 uM added after 4 hrs of bacterial growth measured after 4 hrs; assay type: functional; conditions: Lodderomyces parapsilosis, CLIB214, 4 h
Method in brief: (§1)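 Overnight YPD culture at 30°C diluted to A600 0.2 in YPD. Farnesol added to 50 μM final at 2, 4, 6 or 8 h of growth (A600 about 0.8 at 4 h, 2.3 at 6 h, 6 at 8 h). Growth compared with methanol controls by A600 or cell counts.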

[2] = tested on: Candida parapsilosis; experiment: Antifungal activity against Candida parapsilosis CLIB214 assessed as growth inhibition at 50 uM added after 8 hrs of bacterial growth measured after 4 hrs; assay type: functional; conditions: Lodderomyces parapsilosis; method in brief: as §1
[3] = tested on: Candida parapsilosis; experiment: Increase in GLN1 gene expression in Candida parapsilosis CLIB214 by RT-PCR; assay type: functional, organism-based
Method in brief: (§2)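 Cultures in YPD at 30°C, diluted to A600 0.2; 50 μM farnesol (final) or methanol added at 4 h, RNA harvested 2 h later. RT-PCR: 95°C hot start 1 min 30 s, then 26 cycles (95°C 40 s, 55°C 2 min, 72°C 3 min), final 72°C 5 min; each gene signal normalized to ACT1.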

[4] = tested on: Candida parapsilosis; experiment: Decrease in CGD gene ortholog accession number orf19.2097 expression in Candida parapsilosis CLIB214 at 50 uM after 2 hrs by microarray based transcriptional profiling relative to control; assay type: functional
Method in brief: (§3)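 Cells in YPD at 30°C treated with 50 μM farnesol at 4 h, with a methanol control. RNA harvested 2 h later and kept only if 28S/18S ratio was 1.6–2.2 with no degradation. 25 μg total RNA oligo-dT primed and labeled with Cy3/Cy5-dCTP. Labeled cDNA hybridized about 16 h at 42°C to duplicate-spotted 68-mer oligo arrays. Six individual comparisons analyzed statistically.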

[5] = tested on: Candida parapsilosis; experiment: Decrease in CTN1 gene expression in Candida parapsilosis CLIB214 at 50 uM after 2 hrs by microarray based transcriptional profiling relative to control; assay type: functional
Method in brief: (§4)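 Strain CLIB214 grown overnight in YPD at 30°C, diluted to A600 0.2 in fresh YPD at 30°C. After 4 h (A600 0.8), farnesol (40 mM methanol stock) added to 50 μM final, or an equal methanol volume as control; cells harvested 2 h later. RNA was accepted only with a 28S/18S ratio of 1.6–2.2. Cy3/Cy5-dCTP-labelled cDNA was made from 25 μg total RNA. Hybridisation was to duplicate-spotted 68-mer oligo arrays (3,849 genes) at 42°C for about 16 h. Six individual comparisons.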

[6] = tested on: Candida parapsilosis; experiment: Antifungal activity against Candida parapsilosis CLIB214 assessed as growth inhibition at 50 uM added after 6 hrs of bacterial growth measured after 4 hrs; assay type: functional; conditions: Lodderomyces parapsilosis; method in brief: as §1
[7] = tested on: Candida parapsilosis; experiment: Antifungal activity against Candida parapsilosis CLIB214 assessed as growth inhibition at 50 uM after 4 hrs; assay type: functional; conditions: CLIB214, 4 h
Method in brief: (§5)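 C. parapsilosis CLIB214 grown overnight in YPD at 30°C, diluted to A600 0.2 in fresh YPD, grown 4 h (A600 0.8), then farnesol added at final 10, 20, 50 or 100 μM from a 40 mM methanol stock. Methanol-only controls. Growth followed by A600 or by cell counting with a particle counter.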

[8] = tested on: Candida parapsilosis; experiment: Antifungal activity against Candida parapsilosis CLIB214 assessed as growth inhibition at 100 uM added 4 hrs after […] growth; assay type: functional, organism-based; method in brief: as §5
[9] = tested on: Candida parapsilosis; experiment: Effect on GAD1 gene expression in Candida parapsilosis CLIB214 by microarray based transcriptional profiling; assay type: functional, organism-based; method in brief: as §4
[10] = tested on: Candida parapsilosis; experiment: Decrease in CGD gene ortholog accession number orf19.6744 expression in Candida parapsilosis CLIB214 at 50 uM after 2 hrs by microarray based transcriptional profiling relative to control; assay type: functional; method in brief: as §4
[11] = tested on: Candida parapsilosis; experiment: Antifungal activity against Candida parapsilosis CLIB214 assessed as growth inhibition at 50 uM added after 6 hrs of bacterial growth measured after 2 hrs; assay type: functional; conditions: Lodderomyces parapsilosis; method in brief: as §1
[12] = tested on: Candida parapsilosis; experiment: Cell cycle arrest in Candida parapsilosis CLIB214 assessed as accumulation at S phase at 50 uM added 4 hrs after […] growth; assay type: functional, organism-based
Method in brief: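 YPD culture diluted to A600 0.2 at 30°C. Farnesol added to 50 μM after 4 h. Budding cells scored by microscopy: unbudded as G1, small budded as S, large budded as G2/M. Compared with methanol controls.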

[13] = tested on: Candida parapsilosis; experiment: Increase in GenBank accession number NP_943633.1 expression in Candida parapsilosis CLIB214 at 50 uM after 2 hrs by microarray based transcriptional profiling relative to control; assay type: functional
Method in brief: (§6)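 Strain grown overnight in YPD at 30°C, diluted to A600 0.2 in YPD at 30°C; farnesol (40 mM methanol stock) added at 4 h (A600 0.8), final 50 μM; methanol-only control. Cells collected 2 h later for RNA. Labelled cDNA from 25 μg total RNA (Cy3/Cy5-dCTP) hybridized to 68-mer oligo arrays at 42°C ~16 h; six individual comparisons analysed statistically.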

[14] = tested on: Candida parapsilosis; experiment: Decrease in CGD gene ortholog accession number orf19.3704 expression in Candida parapsilosis CLIB214 at 50 uM after 2 hrs by microarray based transcriptional profiling relative to control; assay type: functional; method in brief: as §3
[15] = tested on: Candida parapsilosis; experiment: Decrease in CGD gene ortholog accession number orf19.3434 expression in Candida parapsilosis CLIB214 at 50 uM after 2 hrs by microarray based transcriptional profiling relative to control; assay type: functional; method in brief: as §3
[16] = tested on: Candida parapsilosis; experiment: Effect on membrane lipid localization in ERG9 gene expression in Candida parapsilosis CLIB214 assessed as growing bud tip staining at 50 uM after 1 hr by filipin staining; assay type: functional
Method in brief: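 Cultures grown overnight in YPD at 30°C, diluted to A600 0.2, and given farnesol to 50 μM final (methanol for controls) after 4 h of growth. Cells collected 1 h later, PBS-washed, and stained 10 min at room temperature with 100 μg ml−1 filipin in water. Scored by fluorescence microscopy (excitation 360–370 nm, emission 420–460 nm) as bud-tip versus uniform sterol staining.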

[17] = tested on: Candida parapsilosis; experiment: Decrease in CGD gene ortholog accession number orf19.2366 expression in Candida parapsilosis CLIB214 at 50 uM after 2 hrs by microarray based transcriptional profiling relative to control; assay type: functional; method in brief: as §3
[18] = tested on: Candida parapsilosis; experiment: Decrease in CGD gene ortholog accession number orf19.2328 expression in Candida parapsilosis CLIB214 at 50 uM after 2 hrs by microarray based transcriptional profiling relative to control; assay type: functional; method in brief: as §3
[19] = tested on: Candida parapsilosis; experiment: Increase in POT1 gene expression in Candida parapsilosis CLIB214 at 50 uM after 2 hrs by microarray based transcriptional profiling relative to control; assay type: functional; method in brief: as §6
[20] = tested on: Candida parapsilosis; experiment: Reduction in ERG9 gene expression in Candida parapsilosis CLIB214 by RT-PCR; assay type: functional, organism-based; method in brief: as §2
[21] = tested on: Candida parapsilosis; experiment: Increase in ERG7 gene expression in Candida parapsilosis CLIB214 at 50 uM after 2 hrs by microarray based transcriptional profiling relative to control; assay type: functional; method in brief: as §6
[22] = tested on: Candida parapsilosis; experiment: Increase in CGD gene ortholog accession number orf19.1457 expression in Candida parapsilosis CLIB214 at 50 uM after 2 hrs by microarray based transcriptional profiling relative to control; assay type: functional; method in brief: as §4
[23] = tested on: Candida parapsilosis; experiment: Increase in ALS2 gene expression in Candida parapsilosis CLIB214 at 50 uM after 2 hrs by microarray based transcriptional profiling relative to control; assay type: functional; method in brief: as §4

CC(C)=CCC/C(C)=C/CC/C(C)=C/CO [FARNESOL]
inhibition at 50 µM [1]: 83%
inhibition at 50 µM [2]: 16%
Activity [3]: Active
fold change (FC) [4]: 1.53
fold change (FC) [5]: 1.92
inhibition at 50 µM [6]: 49%
inhibition at 50 µM [7]: 25.5%
Activity [8]: Active
Activity [9]: inactive
fold change (FC) [10]: 1.66
inhibition at 50 µM [11]: 40.5%
Activity [12]: Active
fold change (FC) [13]: 2.81
fold change (FC) [14]: 1.96
fold change (FC) [15]: 1.8
Activity [16]: 18%
fold change (FC) [17]: 3.21
fold change (FC) [18]: 1.5
fold change (FC) [19]: 1.71
Activity [20]: Active
fold change (FC) [21]: 1.68
fold change (FC) [22]: 1.55
fold change (FC) [23]: 1.61
